Results as given in ChEMBL document CHEMBL4177578, “Synthesis, pharmacological activities and molecular docking studies of pyrazolyltriazoles as anti-bacterial and anti-inflammatory agents” (Bioorg Med Chem, 2017).
In brackets after ≈: the same amount, converted by molar mass. Activity calls are given as the source filed them. The calls are words filed in the database; no cut-off is given here.

System: not listed separately
Assay: Anti-inflammatory activity using bovine serum albumin and egg albumin proteins incubated at 37 degC for 20 mins and then heated to 95 degC for 20 mins by UV-visible Spectrophotometry based protein denaturation method
Format: functional
Conditions: not given
In short: (§1)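 Albumin (bovine serum or egg) at 1% in 50 mM sodium phosphate buffer pH 6.4. Mixture is 0.1 ml test sample (1 mg/ml) plus 0.2 ml albumin, made to 5 ml with buffer. Held 37 °C for 20 min, then 95 °C for 20 min. Cooled to room temperature, turbidity read at 660 nm. % inhibition = (Abs control − Abs sample)/Abs control × 100. Triplicate, averaged.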
For FC(F)(F)c1ccccc1-c1cn(Cc2cn(-c3ccccc3)nc2-c2ccccc2)nn1, the IC50 was “Not Active”.
With [N-]=[N+]=NCc1cn(-c2ccccc2)nc1-c1ccc(Cl)cc1 the IC50 was “Not Active”.
In the case of Cc1ccc(-c2nn(-c3ccccc3)cc2Cn2cc(CO)nn2)cc1, the IC50 is reported as 128.89 mg/L (≈ 373 µM).
In the case of CN(C)c1ccc(-c2cn(Cc3cn(-c4ccccc4)nc3-c3ccccc3)nn2)cc1, the IC50 is reported as “Not Active”.
With CCOC(=O)c1nnn(Cc2cn(-c3ccccc3)nc2-c2ccc(Cl)cc2)c1C(=O)OCC the IC50 was “Not Active”.

System: Salmonella paratyphi
Assay: Antimicrobial activity against Salmonella paratyphi at 1 mg/ml incubated for 20 to 30 mins followed by incubation for 24 hrs at 37 degC by agar plate method
Format: functional
Conditions: Salmonella enterica subsp. enterica serovar Paratyphi A
In short: (§2)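 Agar well diffusion on nutrient agar. Plates swabbed with 60 µL inoculum, 8 mm wells loaded with 100 µL sample at 1.0 mg/mL, streptomycin standard and control in separate wells. Plates held 20–30 min at 4 °C for diffusion, then 24 h at 37 °C. Zone diameter read in mm; triplicate.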
With FC(F)(F)c1ccccc1-c1cn(Cc2cn(-c3ccccc3)nc2-c2ccccc2)nn1 the “diameter of the inhibition zone (DIZ)” value was “inactive”.
With [N-]=[N+]=NCc1cn(-c2ccccc2)nc1-c1ccc(Cl)cc1 the “diameter of the inhibition zone (DIZ)” value was “inactive”.
In the case of CN(C)c1ccc(-c2cn(Cc3cn(-c4ccccc4)nc3-c3ccccc3)nn2)cc1, the “diameter of the inhibition zone (DIZ)” value is reported as “inactive”.
With CCOC(=O)c1nnn(Cc2cn(-c3ccccc3)nc2-c2ccc(Cl)cc2)c1C(=O)OCC the “diameter of the inhibition zone (DIZ)” value was “inactive”.

Same assay, conditions: Salmonella enterica; read-out: DIZ
Compound Cc1ccc(-c2nn(-c3ccccc3)cc2Cn2cc(CO)nn2)cc1 has a zone of inhibition at 1000 µg/mL of 14 mm.

System: Staphylococcus aureus
Assay: Antimicrobial activity against Staphylococcus aureus at 1 mg/ml incubated for 20 to 30 mins followed by incubation for 24 hrs at 37 degC by agar plate method
Format: functional
Conditions: not given
In short: (§3)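 Agar well diffusion on nutrient agar. Plates swabbed with 60 µL inoculum; 8 mm wells loaded with 100 µL of compound at 1.0 mg/mL. Held 20–30 min at 4 °C for diffusion, then 24 h at 37 °C. Inhibition zone diameter read in mm. Triplicate.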
With FC(F)(F)c1ccccc1-c1cn(Cc2cn(-c3ccccc3)nc2-c2ccccc2)nn1 the “diameter of the inhibition zone (DIZ)” value was “inactive”.
With [N-]=[N+]=NCc1cn(-c2ccccc2)nc1-c1ccc(Cl)cc1 the “diameter of the inhibition zone (DIZ)” value was “inactive”.
With CN(C)c1ccc(-c2cn(Cc3cn(-c4ccccc4)nc3-c3ccccc3)nn2)cc1 the “diameter of the inhibition zone (DIZ)” value was “inactive”.
For CCOC(=O)c1nnn(Cc2cn(-c3ccccc3)nc2-c2ccc(Cl)cc2)c1C(=O)OCC, the “diameter of the inhibition zone (DIZ)” value was “inactive”.

System: not listed separately
Assay: Anti-inflammatory activity at 100 ug/ml using bovine serum albumin and egg albumin proteins incubated at 37 degC for 20 mins and then heated to 95 degC for 20 mins by UV-visible Spectrophotometry based protein denaturation method
Format: functional
Conditions: not given
In short: as §1
For FC(F)(F)c1ccccc1-c1cn(Cc2cn(-c3ccccc3)nc2-c2ccccc2)nn1, the inhibition was “inactive”.
In the case of [N-]=[N+]=NCc1cn(-c2ccccc2)nc1-c1ccc(Cl)cc1, the inhibition is reported as “inactive”.
Work on Cc1ccc(-c2nn(-c3ccccc3)cc2Cn2cc(CO)nn2)cc1 yielded an inhibition of 38.8%.
In the case of CN(C)c1ccc(-c2cn(Cc3cn(-c4ccccc4)nc3-c3ccccc3)nn2)cc1, the inhibition is reported as “inactive”.
For CCOC(=O)c1nnn(Cc2cn(-c3ccccc3)nc2-c2ccc(Cl)cc2)c1C(=O)OCC, the inhibition was “inactive”.

System: Salmonella paratyphi
Assay: Antimicrobial activity against Salmonella paratyphi incubated for 12 to 16 hrs by tube dilution method
Format: functional
Conditions: Salmonella enterica subsp. enterica serovar Paratyphi A
In short: (§4)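 Broth tube dilution, two-fold serial dilutions from 500 to 1.9 µg/mL plus a drug-free control tube. Each tube inoculated with 1 mL culture at OD 0.2 (~McFarland standard), 37 °C for 12-16 h. Turbidity compared with the control tube. MIC is the lowest concentration giving complete growth inhibition.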
For FC(F)(F)c1ccccc1-c1cn(Cc2cn(-c3ccccc3)nc2-c2ccccc2)nn1, the MIC was “inactive”.
In the case of [N-]=[N+]=NCc1cn(-c2ccccc2)nc1-c1ccc(Cl)cc1, the MIC is reported as “inactive”.
In the case of CN(C)c1ccc(-c2cn(Cc3cn(-c4ccccc4)nc3-c3ccccc3)nn2)cc1, the MIC is reported as “inactive”.
With CCOC(=O)c1nnn(Cc2cn(-c3ccccc3)nc2-c2ccc(Cl)cc2)c1C(=O)OCC the MIC was “inactive”.

System: not listed separately
Assay: Anti-inflammatory activity at 50 ug/ml using bovine serum albumin and egg albumin proteins incubated at 37 degC for 20 mins and then heated to 95 degC for 20 mins by UV-visible Spectrophotometry based protein denaturation method
Format: functional
Conditions: not given
In short: as §1
With FC(F)(F)c1ccccc1-c1cn(Cc2cn(-c3ccccc3)nc2-c2ccccc2)nn1 the inhibition was “inactive”.
With [N-]=[N+]=NCc1cn(-c2ccccc2)nc1-c1ccc(Cl)cc1 the inhibition was “inactive”.
Work on Cc1ccc(-c2nn(-c3ccccc3)cc2Cn2cc(CO)nn2)cc1 yielded an inhibition of 21.6%.
In the case of CN(C)c1ccc(-c2cn(Cc3cn(-c4ccccc4)nc3-c3ccccc3)nn2)cc1, the inhibition is reported as “inactive”.
With CCOC(=O)c1nnn(Cc2cn(-c3ccccc3)nc2-c2ccc(Cl)cc2)c1C(=O)OCC the inhibition was “inactive”.

System: Salmonella typhi
Assay: Antimicrobial activity against Salmonella typhi incubated for 12 to 16 hrs followed by plating in nutrient agar by tube dilution method
Format: functional
Conditions: Salmonella enterica subsp. enterica serovar Typhi
In short: (§5)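 After 12-16 h at 37 °C in tube dilution (500 to 1.9 µg/mL; 1 mL inoculum at OD 0.2), the culture from each tube was plated on nutrient agar. MBC is the concentration at which cells are completely killed.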
For FC(F)(F)c1ccccc1-c1cn(Cc2cn(-c3ccccc3)nc2-c2ccccc2)nn1, the MBC was “inactive”.
For [N-]=[N+]=NCc1cn(-c2ccccc2)nc1-c1ccc(Cl)cc1, the MBC was “inactive”.
For CN(C)c1ccc(-c2cn(Cc3cn(-c4ccccc4)nc3-c3ccccc3)nn2)cc1, the MBC was “inactive”.
With CCOC(=O)c1nnn(Cc2cn(-c3ccccc3)nc2-c2ccc(Cl)cc2)c1C(=O)OCC the MBC was “inactive”.

System: U-937
Assay: Anti-inflammatory activity in human U937 cells assessed as inhibition of LPS-induced TNFalpha production at 10 uM pre-incubated for 1 hr before LPS stimulation for 24 hrs by ELISA method
Format: functional
Conditions: not given
In short: (§6)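 Human U937 cells grown in RPMI1640 with 10% FBS at 37 °C, 5% CO2. Differentiated with PMA 30 ng/ml for 24 h. Test compounds added for 1 h, then LPS 1 µg/ml for 24 h. TNF-α and IL-6 in supernatant measured by ELISA. Three independent experiments.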
Cc1ccc(-c2nn(-c3ccccc3)cc2Cn2cc(CO)nn2)cc1 showed an inhibition at 10 µM of 14.8%.

System: Salmonella typhi
Assay: Antimicrobial activity against Salmonella typhi incubated for 12 to 16 hrs by tube dilution method
Format: functional
Conditions: Salmonella enterica subsp. enterica serovar Typhi
In short: as §4
With FC(F)(F)c1ccccc1-c1cn(Cc2cn(-c3ccccc3)nc2-c2ccccc2)nn1 the MIC was “inactive”.
With [N-]=[N+]=NCc1cn(-c2ccccc2)nc1-c1ccc(Cl)cc1 the MIC was “inactive”.
For CN(C)c1ccc(-c2cn(Cc3cn(-c4ccccc4)nc3-c3ccccc3)nn2)cc1, the MIC was “inactive”.
For CCOC(=O)c1nnn(Cc2cn(-c3ccccc3)nc2-c2ccc(Cl)cc2)c1C(=O)OCC, the MIC was “inactive”.

System: Micrococcus luteus
Assay: Antimicrobial activity against Micrococcus luteus incubated for 12 to 16 hrs followed by plating in nutrient agar by tube dilution method
Format: functional
Conditions: not given
In short: (§7)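 Tube dilution, serial from 500 to 1.9 µg/mL, plus drug-free control tube. Each tube inoculated with 1 mL culture at OD 0.2, incubated 37 °C for 12–16 h. MIC is the lowest concentration with no growth by turbidity. MBC is found by plating each tube on nutrient agar: the lowest concentration at which all cells are killed.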
For FC(F)(F)c1ccccc1-c1cn(Cc2cn(-c3ccccc3)nc2-c2ccccc2)nn1, the MBC was “inactive”.
For [N-]=[N+]=NCc1cn(-c2ccccc2)nc1-c1ccc(Cl)cc1, the MBC was “inactive”.
With CN(C)c1ccc(-c2cn(Cc3cn(-c4ccccc4)nc3-c3ccccc3)nn2)cc1 the MBC was “inactive”.
With CCOC(=O)c1nnn(Cc2cn(-c3ccccc3)nc2-c2ccc(Cl)cc2)c1C(=O)OCC the MBC was “inactive”.

System: Salmonella typhi
Assay: Antimicrobial activity against Salmonella typhi at 1 mg/ml incubated for 20 to 30 mins followed by incubation for 24 hrs at 37 degC by agar plate method
Format: functional
Conditions: Salmonella enterica subsp. enterica serovar Typhi
In short: as §2
For FC(F)(F)c1ccccc1-c1cn(Cc2cn(-c3ccccc3)nc2-c2ccccc2)nn1, the “diameter of the inhibition zone (DIZ)” value was “inactive”.
For [N-]=[N+]=NCc1cn(-c2ccccc2)nc1-c1ccc(Cl)cc1, the “diameter of the inhibition zone (DIZ)” value was “inactive”.
In the case of CN(C)c1ccc(-c2cn(Cc3cn(-c4ccccc4)nc3-c3ccccc3)nn2)cc1, the “diameter of the inhibition zone (DIZ)” value is reported as “inactive”.
With CCOC(=O)c1nnn(Cc2cn(-c3ccccc3)nc2-c2ccc(Cl)cc2)c1C(=O)OCC the “diameter of the inhibition zone (DIZ)” value was “inactive”.

Same assay, conditions: Salmonella enterica; read-out: DIZ
Cc1ccc(-c2nn(-c3ccccc3)cc2Cn2cc(CO)nn2)cc1 showed a zone of inhibition at 1000 µg/mL of 15 mm.

System: U-937
Assay: Anti-inflammatory activity in human U937 cells assessed as inhibition of LPS-induced IL6 production at 10 uM pre-incubated for 1 hr before LPS stimulation for 24 hrs by ELISA method
Format: functional
Conditions: not given
In short: as §6
Cc1ccc(-c2nn(-c3ccccc3)cc2Cn2cc(CO)nn2)cc1 showed an inhibition at 10 µM of 42%.

System: Micrococcus luteus
Assay: Antimicrobial activity against Micrococcus luteus at 1 mg/ml incubated for 20 to 30 mins followed by incubation for 24 hrs at 37 degC by agar plate method
Format: functional
Conditions: not given
In short: as §3
In the case of FC(F)(F)c1ccccc1-c1cn(Cc2cn(-c3ccccc3)nc2-c2ccccc2)nn1, the “diameter of the inhibition zone (DIZ)” value is reported as “inactive”.
For [N-]=[N+]=NCc1cn(-c2ccccc2)nc1-c1ccc(Cl)cc1, the “diameter of the inhibition zone (DIZ)” value was “inactive”.
With CN(C)c1ccc(-c2cn(Cc3cn(-c4ccccc4)nc3-c3ccccc3)nn2)cc1 the “diameter of the inhibition zone (DIZ)” value was “inactive”.
In the case of CCOC(=O)c1nnn(Cc2cn(-c3ccccc3)nc2-c2ccc(Cl)cc2)c1C(=O)OCC, the “diameter of the inhibition zone (DIZ)” value is reported as “inactive”.

System: Salmonella paratyphi
Assay: Antimicrobial activity against Salmonella paratyphi incubated for 12 to 16 hrs followed by plating in nutrient agar by tube dilution method
Format: functional
Conditions: Salmonella enterica subsp. enterica serovar Paratyphi A
In short: as §5
For FC(F)(F)c1ccccc1-c1cn(Cc2cn(-c3ccccc3)nc2-c2ccccc2)nn1, the MBC was “inactive”.
With [N-]=[N+]=NCc1cn(-c2ccccc2)nc1-c1ccc(Cl)cc1 the MBC was “inactive”.
For CN(C)c1ccc(-c2cn(Cc3cn(-c4ccccc4)nc3-c3ccccc3)nn2)cc1, the MBC was “inactive”.
In the case of CCOC(=O)c1nnn(Cc2cn(-c3ccccc3)nc2-c2ccc(Cl)cc2)c1C(=O)OCC, the MBC is reported as “inactive”.

System: Micrococcus luteus
Assay: Antimicrobial activity against Micrococcus luteus incubated for 12 to 16 hrs by tube dilution method
Format: functional
Conditions: not given
In short: as §7
In the case of FC(F)(F)c1ccccc1-c1cn(Cc2cn(-c3ccccc3)nc2-c2ccccc2)nn1, the MIC is reported as “inactive”.
With [N-]=[N+]=NCc1cn(-c2ccccc2)nc1-c1ccc(Cl)cc1 the MIC was “inactive”.
For CN(C)c1ccc(-c2cn(Cc3cn(-c4ccccc4)nc3-c3ccccc3)nn2)cc1, the MIC was “inactive”.
With CCOC(=O)c1nnn(Cc2cn(-c3ccccc3)nc2-c2ccc(Cl)cc2)c1C(=O)OCC the MIC was “inactive”.
